Test results as given in ChEMBL document CHEMBL1152418, “Synthesis, antiviral activity and molecular modeling of oxoquinoline derivatives” (Bioorg Med Chem, 2009).

Columns and labels:
[1] = Cytotoxicity against human PBMC by XTT assay; assay type: cell-based; details: PBMC (peripheral blood mononuclear cells)
Summary of the method: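 PBMCs held in RPMI 1640 with 10% heat-inactivated FBS, penicillin, streptomycin, 2 mM glutamine and 10 mM HEPES. Activated with 5 µg/mL PHA for 2–3 days, then kept with 5 U/mL IL-2. Cells exposed to a range of concentrations. Viability read by XTT, OD 450 nm 2 h after addition. CC50 is the concentration giving 50% viability loss versus untreated controls.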

[2] = tested on: Human immunodeficiency virus 1; experiment: Inhibition of HIV1 viral replication infected in human PBMC cells assessed as viral p24Ag concentration after 7 days postinfection by ELISA relative to untreated control; assay type: functional
Summary of the method: (§1)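 HIV-1 Ba-L (R5-tropic, subtype B) grown in PHA-activated donor PBMCs. PBMCs stimulated 2–3 days with 5 μg/mL PHA, then kept with 5 U/mL IL-2. Cells plated at 2 × 10⁵/well in triplicate with a range of compound concentrations. After 7 days at 37 °C, 5% CO₂, supernatant p24 measured by capture ELISA. EC₅₀ derived against untreated infected cells.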

[3] = Selectivity index, ratio of CC50 for human PBMC cells to EC50 for HIV1; assay type: toxicity, cell-based; details: read-out: Ratio CC50/EC50
Summary of the method: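 Ratio of PBMC CC50 to anti-HIV-1 EC50. Both were measured in PHA-activated, IL-2-maintained PBMCs. For EC50, cells were infected with Ba-L isolate (R5-tropic, subtype B), plated at 2 × 10⁵ cells/well in triplicate and treated with various concentrations for 7 days at 37 °C, 5% CO2. Supernatant p24 was measured by capture ELISA against untreated infected cells. CC50 came from XTT viability.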

[4] = tested on: Human immunodeficiency virus 1; experiment: Inhibition of HIV1 viral replication infected in human PBMC cells assessed as viral p24Ag concentration after 7 days postinfection by ELISA; assay type: functional, organism-based; details: Human immunodeficiency virus 1, PBMC, 168 h; summary of the method: as §1

SMILES	CC50 [1]	inhibition (INH) [2]	selectivity ratio [3]	EC50 [4]
O=C(NCc1ccccc1)c1c[nH]c2ccc(Cl)cc2c1=O	1400 µM	47%	26	53 µM
O=C(NCc1ccccc1)c1cn(COCCO)c2ccc(Cl)cc2c1=O	3200 µM	98%	711	4.5 µM
NNC(=O)c1cn(COCCO)c2ccc(F)cc2c1=O	909 µM	96%	275	3.3 µM
O=C(NCc1ccccc1)c1cn(COCCO)c2ccc(F)cc2c1=O	2800 µM	90%	1000	2.8 µM
O=C(O)c1cn([C@@H]2O[C@H](CO)[C@@H](O)[C@H]2O)c2ccc(Cl)cc2c1=O	1700 µM	99%	1130	1.5 µM
CCOC(=O)c1c[nH]c2ccc(Cl)cc2c1=O	1660 µM	58%	39	43 µM
Cc1cn([C@H]2C[C@H](N=[N+]=[N-])[C@@H](CO)O2)c(=O)[nH]c1=O [ZIDOVUDINE]	126 µM	94%	2520	0.05 µM
CCOC(=O)c1cn(COCCO)c2ccc(F)cc2c1=O	1500 µM	30%	18	83.3 µM
NNC(=O)c1cn(COCCO)c2ccc(Cl)cc2c1=O	2400 µM	99%	960	2.5 µM
CCOC(=O)c1cn(COCCO)c2ccc(Cl)cc2c1=O	1800 µM	45%	36	50 µM
O=C(O)c1cn(Cc2ccccc2)c2ccc(Cl)cc2c1=O	1890 µM	29%	22	86 µM
NNC(=O)c1c[nH]c2ccc(Cl)cc2c1=O	1230 µM	29%	14	86 µM
CCOC(=O)c1cn(Cc2ccccc2)c2ccc(Cl)cc2c1=O	1840 µM	24%	18	104 µM
